Test results taken from PMC10187672 (RNA, 2023).
Where “and” joins values, the source holds several entries; their conditions need not be identical. Identical values can stand only once.

Experiments:
[1] = test system: 4A1^F163L/4A2^− eHAP1 cells; assay: RT-qPCR of FF-4.04 and FF-4.06 reporter mRNA; type: cell-based; conditions: 5 h exposure, normalized to GAPDH, relative to DMSO
How it was run: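 Cells were nucleofected with the PTC-containing or control FLuc-β-globin reporter and selected as a pool in G418 (1.6 mg/mL). They were seeded at 250,000/well and exposed to compound for 5 h. After TRIzol extraction and oligo(dT) cDNA synthesis, EvaGreen qPCR used β-globin (HBB) primers. Values were normalized to GAPDH and expressed relative to DMSO.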

[2] = test system: Krebs-2 translation extracts; assay: In vitro translation of FF/HCV/Ren bicistronic reporter mRNAs; type: biochemical; conditions: Krebs-2 extracts, 1 h at 30°C
How it was run: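 Reporter mRNAs were used at 10 ng/µL final. FLuc and RLuc activities were read by luminometry, and RLU were normalized to DMSO vehicle controls.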

[3] = test system: TCR-β minigene mRNA (NMD) in HeLa cells; assay: NMD assay, RT-qPCR of TCR-β minigene mRNA in PTC− and PTC+ HeLa cells; type: cell-based; conditions: for TCR-β mRNA levels in PTC+ cells / TCR-β mRNA levels in PTC− cells: normalized to β-actin; for TCR-β mRNA levels in PTC− cells: PTC− HeLa cells
How it was run: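 HeLa cells carrying a TCR-β minigene with or without a PTC were seeded at 100,000/well and exposed to compound across a concentration series for 1 h or 5 h. Total RNA was TRIzol-extracted, and 500 ng was reverse-transcribed with oligo(dT) primer. EvaGreen qPCR followed, with TCR-β normalized to β-actin. n = 3 ± SD.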

[4] = test system: SC35 mRNA in 4A1^F163L/4A2^− eHAP1 cells; assay: RT-qPCR of endogenous SC35 and HPRT mRNA; type: cell-based; conditions: 5 h exposure, normalized to β-actin
How it was run: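 Cells were seeded at 250,000/well and given a concentration series of compound for 5 h. Total RNA was TRIzol-extracted, and 500 ng was reverse-transcribed with oligo(dT) primer. EvaGreen qPCR measured SC35 and HPRT, normalized to β-actin and expressed as fold change versus DMSO.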

eIF4A3 [5] = biological target: T1, eIF4A3 (Homo sapiens, UniProt P38919); assay: FP dissociation of preformed protein•ATP•RNA•compound complexes; type: binding; conditions: 10 µM compound, 1 mM ATP, 1000-fold molar excess unlabeled poly r(AG)8 RNA
How it was run: (§1)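 Recombinant His6-tagged human protein was expressed in E. coli BL21(DE3) and Ni-NTA purified. Complexes were preformed for 30 min at RT in the dark in FP buffer (HEPES-NaOH pH 8, 0.1% DMSO) with 1.5 µM protein, 10 nM FAM-poly r(AG)8 and 1 mM ATP. DMSO reactions used 25 µM protein. After adding 10 µM unlabeled RNA, FP was read every 10 sec. Half-life came from a one-phase exponential decay fit (Y0 = 1, plateau = 0).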

[6] = test system: HeLa cells harboring a (TCR)-β minigene; assay: [35S]-Methionine labeling of de novo protein synthesis; type: cell-based; conditions: 1 h exposure, labeling last 15 min
How it was run: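 PTC+ minigene HeLa cells were seeded at 50,000/well and treated with compound for 1 h the next day, with [35S]-Met/Cys added for the final 15 min. Cells were washed and lysed in RIPA buffer, and lysates were spotted on paper and TCA-precipitated. Radioactivity was measured by scintillation counting and normalized to total protein. n = 3 ± SD.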

[7] = test system: 4A1^F163L/4A2^− eHAP1 cells; assay: Luciferase NMD reporter assay; type: cell-based; conditions: 6 h exposure
How it was run: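 Cells were transfected at 75% confluency with an FLuc-β-globin plasmid (PTC-containing or control, with or without an upstream HCV IRES) plus an HCV-IRES RLuc plasmid. The next day they were reseeded and left to recover for 24 h, then given compound for 6 h. Cells were lysed and both luciferases read by luminometry. n = 3 ± SD.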

eIF4A3 [8] = biological target: T1, eIF4A3; assay: Fluorescence polarization; type: binding; conditions: 10 µM compound, 1 mM AMPPNP
eIF4A1 [9] = biological target: T2, eIF4A1 (Homo sapiens, UniProt P60842); assay: FP dissociation of preformed protein•ATP•RNA•compound complexes; type: binding; conditions: 10 µM compound, 1 mM ATP, 1000-fold molar excess unlabeled poly r(AG)8 RNA
How it was run: as §1

eIF4A1 [10] = biological target: T2, eIF4A1; assay: Fluorescence polarization; type: binding; conditions: 10 µM compound, 1 mM AMPPNP

T2 sequence (P60842 whole entry, species assumed): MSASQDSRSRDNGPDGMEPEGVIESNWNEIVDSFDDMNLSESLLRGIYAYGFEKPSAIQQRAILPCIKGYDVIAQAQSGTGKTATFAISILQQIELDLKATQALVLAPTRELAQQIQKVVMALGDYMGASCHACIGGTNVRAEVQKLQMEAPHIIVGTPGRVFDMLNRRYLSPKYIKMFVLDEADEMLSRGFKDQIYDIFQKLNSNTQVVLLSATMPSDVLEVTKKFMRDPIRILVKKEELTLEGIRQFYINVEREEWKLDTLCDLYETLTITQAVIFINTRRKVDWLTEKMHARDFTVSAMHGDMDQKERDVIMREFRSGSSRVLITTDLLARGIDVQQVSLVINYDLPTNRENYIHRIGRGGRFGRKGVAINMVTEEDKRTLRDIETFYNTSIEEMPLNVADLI
T1 sequence (P38919 whole entry, species assumed): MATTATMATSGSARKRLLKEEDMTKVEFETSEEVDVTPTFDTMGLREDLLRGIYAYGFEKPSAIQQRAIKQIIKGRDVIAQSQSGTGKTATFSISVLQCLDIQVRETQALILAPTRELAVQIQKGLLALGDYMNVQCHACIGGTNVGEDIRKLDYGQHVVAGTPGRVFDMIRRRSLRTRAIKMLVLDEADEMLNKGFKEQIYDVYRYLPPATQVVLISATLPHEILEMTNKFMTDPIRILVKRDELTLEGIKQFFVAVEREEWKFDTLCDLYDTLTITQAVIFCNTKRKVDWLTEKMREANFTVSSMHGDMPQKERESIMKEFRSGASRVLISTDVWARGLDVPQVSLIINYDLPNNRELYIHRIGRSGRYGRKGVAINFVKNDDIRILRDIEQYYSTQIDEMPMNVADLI

Compound	FF-4.06 (NMD reporter) mRNA levels [1]	Translational response of all three reporters (AG, UC, NMD 5′ leaders) [2]	TCR-β mRNA levels in PTC+ cells ([3]; PTC+ HeLa cells, 5 h exposure)	TCR-β mRNA levels in PTC− cells ([3]; 5 h exposure)	HPRT mRNA levels [4]	SC35 mRNA levels relative to DMSO controls [4]	Translational response of reporter mRNA with polypurine ([AG]10) 5′ leader [2]	Fitted half-life T(1/2) of eIF4A3•ATP•RNA•compound complex (eIF4A3 [5])	Effect on TCR-β minigene mRNA levels ([3]; PTC+ HeLa cells, 1 µM compound for 1 h)	35S-Met incorporation into proteins (translation) [6]	Luc expression from FF-4.04 or FF-4.06 reporters ([7]; 300 nM, both reporters)	RLuc expression from internal HCV/Ren control [7]	Expression of HCV/FF-4.04 and HCV/FF-4.06 reporters ([7]; titration range tested)	Clamping of eIF4A3 to poly r(AG)8 RNA (ΔmP relative to DMSO) (eIF4A3 [8])	Fitted half-life T(1/2) of eIF4A1•ATP•RNA•compound complex (eIF4A1 [9])	Increase of PTC+ mRNA levels ([3]; PTC+ HeLa cells, 1 h exposure, highest concentration tested (200 nM))	Increase of PTC+ mRNA levels ([3]; PTC+ HeLa cells, 5 h exposure)	Clamping of eIF4A1 to poly r(AG)8 RNA (ΔmP relative to DMSO) (eIF4A1 [10])
C[C@@H]1C[C@@H]([C@H](O)CC2CC(=O)NC(=O)C2)C(=O)[C@@H](C)C1 [CHX, cycloheximide]	increased	equally responsive	significantly increased	no impact	not increased	significant increase	–	–	–	–	–	–	–	–	–	–	–	–
CONC(=O)[C@H]1[C@@H](O)[C@@]2(O)c3c(OC)cc(OC)cc3O[C@@]2(c2ccc(OC)cc2)[C@@H]1c1ccccc1 [CR-1-31B]	increased only in the presence of CHX	–	substantial stabilization	–	not increased	did not significantly change	conferred CR-1-31B responsiveness	0.4 ± 0.0067 h	no significant effect	translation was blocked	approximately twofold	No change	neither reporter showed a change in expression	able to induce clamping	0.833 ± 0.005 h	–	–	–
CC(/C=C/C(C)=C/[C@@H]1Cc2nc(cs2)[C@@H](C)C[C@@H](N)CC(=O)O[C@@H](C)C/C(C)=C/C=C\C(=O)O1)=C\CN(C)C [PatA, pateamine A]	–	equally inhibited all reporters	Stabilization of TCR-β mRNA	but not PTC− cells	not increased	significant increase	–	3.05 h and 3.05 ± 0.02 h	–	translation was blocked	–	–	–	clamping was observed	1.83 h and 1.83 ± 0.0233 h	approximately threefold	10 fold	clamping was observed
COc1ccc([C@@]23Oc4cc(OC)cc(OC)c4[C@]2(O)[C@H](O)[C@H](C(=O)N(C)C)[C@H]3c2ccccc2)cc1 [RocA]	–	–	–	–	–	–	–	–	–	–	–	–	–	able to induce clamping	–	–	–	–
COC(=O)[C@H]1[C@@H](O)[C@@]2(O)c3c(OC)cc(O[C@@H]4O[C@@H]([C@H](O)CO)CO[C@H]4OC)cc3O[C@@]2(c2ccc(OC)cc2)[C@@H]1c1ccccc1 [silvestrol]	–	–	–	–	–	–	–	–	–	–	–	–	–	able to induce clamping	–	–	–	–
